High-throughput results deposited in PubChem BioAssay by Johns Hopkins Ion Channel Center.
Rows were chosen to be rich in hits. Some 2.3% of all compounds tested hit in one or more screens of this group.
TRPC4 inh = inhibitors of mouse TRPC4 channel, primary screen, Fluo4 calcium, HEK293 TRPC4beta/mu-opioid cells; B-score at 10 µM; actives 0.39% (n = 300,000); Short transient receptor potential channel 4 (Mus musculus), Q9QUQ5; DAMGO-evoked Fluo4 calcium flux; active compounds read low;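 active = B-score over 3 SD under the library average, no early fluorescence shift, positive overall ratio signal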
Target sequence (Q9QUQ5 whole entry, looked up): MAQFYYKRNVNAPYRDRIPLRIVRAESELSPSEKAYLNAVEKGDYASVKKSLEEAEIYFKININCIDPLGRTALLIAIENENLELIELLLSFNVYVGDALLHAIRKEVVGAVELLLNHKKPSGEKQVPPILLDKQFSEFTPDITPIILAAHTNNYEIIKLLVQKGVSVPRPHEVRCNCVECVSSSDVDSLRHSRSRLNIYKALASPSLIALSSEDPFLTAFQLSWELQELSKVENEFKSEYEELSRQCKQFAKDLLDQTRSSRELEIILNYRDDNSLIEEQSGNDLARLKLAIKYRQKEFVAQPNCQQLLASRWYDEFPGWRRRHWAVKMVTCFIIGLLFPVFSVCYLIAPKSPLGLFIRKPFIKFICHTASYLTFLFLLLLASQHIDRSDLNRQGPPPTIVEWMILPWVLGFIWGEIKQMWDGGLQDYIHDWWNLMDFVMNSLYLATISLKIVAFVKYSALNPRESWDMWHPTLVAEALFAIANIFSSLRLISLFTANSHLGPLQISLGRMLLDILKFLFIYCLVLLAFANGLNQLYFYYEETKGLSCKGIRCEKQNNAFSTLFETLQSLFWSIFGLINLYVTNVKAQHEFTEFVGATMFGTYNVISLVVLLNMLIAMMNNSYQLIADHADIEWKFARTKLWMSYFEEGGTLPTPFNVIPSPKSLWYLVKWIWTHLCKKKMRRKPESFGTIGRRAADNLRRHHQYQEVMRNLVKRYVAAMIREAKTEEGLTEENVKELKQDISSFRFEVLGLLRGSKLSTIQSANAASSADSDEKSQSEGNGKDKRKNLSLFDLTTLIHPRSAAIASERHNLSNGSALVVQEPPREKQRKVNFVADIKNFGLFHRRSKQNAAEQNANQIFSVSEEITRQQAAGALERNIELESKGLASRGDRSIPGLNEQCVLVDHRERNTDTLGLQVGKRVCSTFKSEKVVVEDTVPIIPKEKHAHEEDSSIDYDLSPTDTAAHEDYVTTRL
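Assay system: Stable TRPC4beta/mu-opioid receptor HEK293 cells | Reagent: DAMGO in two steps, submaximal then maximal | Compound dosing: Single concentration per test compound | Signal: Fluo4 Ca2+ flux fluorescence | Evaluation: Per-well B score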
TRPC4 PAM = positive allosteric modulators of TRPC4, primary screen, cell-based, mouse TRPC4beta, HEK293 mu-opioid, Fluo-4 calcium. Short transient receptor potential channel 4 (Mus musculus), Q9QUQ5. DAMGO EC20, Fluo-4 Ca2+ flux; active compounds read high. B-score at 10 µM. actives 0.42% (n = 310,000);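 active = B-score of calcium response area above 5 SD of library B-scores, with initial fluorescence ratio within 5 SD of library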
TRPC6 inhibitor = mouse TRPC6 channel inhibitors, primary screen, cell-based, HEK293, membrane potential dye | AID 2553, 2010 | Short transient receptor potential channel 6 (Mus musculus), Q61143 | actives 1.1% (n = 310,000) | B-score at 10 µM | ACh-evoked depolarization; active compounds read low;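 active = B-score under library mean minus 3 SD, initial fluorescence not abnormally high, positive integrated signal ratio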;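 note: B-score derived from integrated fluorescence ratio over the kinetic read; more negative B-score means stronger inhibition of depolarization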
TRPC4 agonist = activators of mouse TRPC4 channel, primary screen, Fluo4 calcium, HEK293 TRPC4beta/mu-opioid cells; Short transient receptor potential channel 4 (Mus musculus), Q9QUQ5; Fluo4 calcium fluorescence; active compounds read high; B-score at 10 µM; actives 0.49% (n = 310,000); AID 2237, 2010;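 active = B-score above 5 SD of library B-scores, and initial fluorescence ratio not above library mean plus 5 SD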;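 note: positive B-score marks a calcium rise read as TRPC4 activation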
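Assay system: HEK293 cells stably co-expressing mouse TRPC4beta and mu-opioid receptor / Timing: Fluo4 dye loading 45 min at room temperature, 110 s recording / Signal: Fluo4 calcium-sensitive dye fluorescence, kinetic, 1 Hz baseline / Read-out: integrated baseline-normalised fluorescence ratio, converted to per-well B score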
TRPC6 activator = mouse TRPC6 channel activators, primary screen, cell-based, HEK293, membrane potential dye; Short transient receptor potential channel 6 (Mus musculus), Q61143; HEK293-TRPC6 membrane potential dye fluorescence; active compounds read high; B-score at 10 µM; actives 0.13% (n = 310,000);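 active = B-score of the integrated fluorescence ratio above library mean plus 3 SD, and starting fluorescence ratio within library mean plus 5 SD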;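 note: higher score means more depolarization so channel activation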
TRPC4 spec 2 = second selectivity test of TRPC6 inhibitors: effect on mouse TRPC4; HEK293 TRPC4/MOR, membrane potential dye fluorescence; channel activated by saturating DAMGO dose; inhibition, % at 10 µM; AID 2776; actives 42% (n = 920); shares compounds with TRPC6 inhibitor;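 active = compounds whose fluorescence signal differed from control wells by over 3 SD, either direction, in both duplicate plates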
TRPC4 spec = mouse TRPC4 modulation by TRPC6 hits, confirmation, selectivity assay for TRPC6 inhibitor project, cell-based, HEK293 TRPC4/mu-opioid, membrane potential dye; actives 61% (n = 920); activity change, negative = inhibition, % at 10 µM; membrane potential fluorescence; shares compounds with TRPC6 inhibitor;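 active = rise or fall in signal beyond 3 SD of buffer-only wells in both replicate plates, either sign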;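 note: integrated kinetic ratio of fluorescence range over baseline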
HEK293 MPD ctr 2-1 = nonspecific membrane potential effects, parental HEK293, confirmation, counter-screen for TRPC6 inhibitor project, cell-based, second counter screen; shares compounds with TRPC6 inhibitor; parental HEK293 membrane potential dye fluorescence; maximal acetylcholine challenge after compound addition; signal change vs control, % at 10 µM; actives 31% (n = 920); AID 2779, 2010;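 active = membrane potential signal moving either way by over 3 SD of the maximum-effect control, in both duplicate plates, meaning non-specific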
HEK293 MPD ctr-1 = membrane potential modulation in parental HEK293, confirmation, counter-screen for TRPC6 inhibitor project, cell-based. parental HEK293 membrane potential dye fluorescence. shares compounds with TRPC6 inhibitor. membrane potential signal change, % at 10 µM. AID 2780, 2010. actives 60% (n = 920);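 active = membrane potential signal shifting up or down by more than 3 SD of buffer-only wells, on both duplicate plates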
HEK293 MPD ctr-2 = parental HEK293 membrane potential modulation, confirmation, counter-screen for TRPC6 modulator project, cell-based; shares compounds with TRPC6 inhibitor; membrane potential dye fluorescence; membrane potential signal change, % at 10 µM; actives 51% (n = 2,400); AID 488924, 2010;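 active = membrane potential signal moves up or down beyond 5 SD from buffer-only wells, on both duplicate plates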
HEK293 MPD ctr 2-2 = second check of TRPC6 modulator effects in parental HEK293 cells | AID 488926 | actives 14% (n = 2,400) | inhibition, % at 10 µM | membrane potential dye fluorescence; after compound, maximal acetylcholine stimulation | shares compounds with TRPC6 inhibitor;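 active = membrane potential signal drops by more than 5 SD from the mean control signal, in both duplicate plates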
TRPC4/MOR mod = TRPC4 modulation by TRPC6 hit compounds, confirmation, selectivity assay for TRPC6 modulator project, cell-based, HEK293 TRPC4/mu-opioid, membrane potential dye, mouse; shares compounds with TRPC6 inhibitor; membrane potential fluorescence; percent change from control (negative = decrease, positive = increase), % at 10 µM; actives 69% (n = 2,400);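 active = membrane potential signal moved up or down beyond 5 SD of buffer control wells, in both duplicate plates, actives on both sides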
TRPC4 ctr inh 2 = second selectivity test of TRPC6 modulators against mouse TRPC4. HEK293 TRPC4/mu-opioid, membrane potential dye fluorescence; stimulated with maximal-effect DAMGO. shares compounds with TRPC6 inhibitor. inhibition, % at 10 µM. actives 55% (n = 2,400);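 active = drop in membrane potential signal beyond 5 SD of the control wells in both duplicate plates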;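 note: TRPC4 counter screen for TRPC6 hits run under conditions tuned for TRPC6 not TRPC4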
TRPC6 inh conf = mouse TRPC6 channel inhibitors, confirmation, HEK293 cells, membrane potential dye, duplicate; shares compounds with TRPC6 inhibitor; ACh-evoked depolarization; inhibition, % at 10 µM; actives 43% (n = 3,300); AID 488960, 2010;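 active = fluorescence ratio falls more than 5 SD below the full-stimulation control mean, in both duplicate runs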;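 note: integrated fluorescence ratio of peak minus minimum over baseline after agonist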
TRPC6 act conf = mouse TRPC6 channel activators, confirmation, HEK293 cells, membrane potential dye, duplicate; HEK293-TRPC6 membrane potential dye fluorescence, FDSS; actives 11% (n = 2,800); AID 488961, 2010; activation, % at 10 µM; shares compounds with TRPC6 inhibitor;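 active = ratio signal rise beyond 5 SD above unstimulated control wells' mean, seen in both duplicate runs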
Numbers stand for hits; – = inactive; · = not tested or not shown.

SMILES	TRPC4 inh	TRPC4 PAM	TRPC6 inhibitor	TRPC4 agonist	TRPC6 activator	HEK293 MPD ctr-2	HEK293 MPD ctr 2-2	TRPC4/MOR mod	TRPC4 ctr inh 2	TRPC6 inh conf	TRPC6 act conf	others
CC(=O)Nc1ccc(C(=O)CSc2cc(C)c3cccc(C)c3n2)cc1	–	–	–	–	–	·	·	·	·	·	·
Cc1nnc(Nc2ccc(C(=O)NCCO)cc2)c2ccccc12	–	–	–	–	–	·	·	·	·	·	·
O=C(CS(=O)CC(=O)Nc1cccnc1)Nc1ccc(F)cc1 (configuration not stated)	–	–	–	–	–	·	·	·	·	·	·
Cc1ccc(C(=O)N2CCCC(C(=O)c3ccc(Oc4ccccc4)cc3)C2)cn1 (configuration not stated)	–	–	–	–	–	·	·	·	·	·	·
C=CCn1c(=N)n(CC(=O)c2ccc(Br)s2)c2ccccc21	–	–	-8.03	–	–	·	·	·	·	64.5%	–	TRPC4 spec 2=13.0%;TRPC4 spec=16.9%;HEK293 MPD ctr 2-1=–;HEK293 MPD ctr-1=–
COc1cc(/C=C(\C#N)C(=O)c2c[nH]c3ccccc23)cc(OC)c1O	–	–	–	–	24	256%	–	72%	–	–	88%
COCCCn1c(=N)c(C(=O)NCc2ccc3c(c2)OCO3)cc2c(=O)n3ccccc3nc21	–	–	-10	–	–	·	·	·	·	–	–	TRPC4 spec 2=64%;TRPC4 spec=-12%;HEK293 MPD ctr 2-1=30%;HEK293 MPD ctr-1=–
CNC(=O)c1ccc(Nc2nnc(-c3ccc(O)cc3)c3ccccc23)cc1	–	–	–	–	–	·	·	·	·	·	·
O=C(NC(=S)NC1CCSC1=O)c1cccs1 (configuration not stated)	–	–	-6.4	–	–	–	–	–	–	–	–
C/C(CC(=O)Nc1ccccn1)=N\NC(=O)c1cnccn1	–	–	–	–	–	·	·	·	·	·	·
O=C(c1cccc(Cl)c1)N1CCC(=O)N(C(COCc2cccc(Cl)c2)Cc2ccccc2)CC1 (configuration not stated)	–	–	–	–	–	·	·	·	·	·	·
Cn1cnc2cc(NC(=O)c3ccc(Cl)cc3)ccc21	–	–	-5.3	–	–	–	–	-11%	–	–	–
COCCn1c(=O)[nH]c(=O)c2cc(C(=O)c3cc(Cl)ccc3O)cnc21	–	–	–	–	–	·	·	·	·	·	·
O=C(Cc1ccccc1)Nc1ccnn1C1CCN(Cc2nccs2)CC1	–	–	–	–	–	·	·	·	·	·	·
COc1ccc(/C=N/n2c(-c3n[nH]c4c3CCC4)n[nH]c2=S)cc1	–	–	-5	–	–	–	–	–	–	–	·
CC(=O)/C(=N/Nc1ccccc1[N+](=O)[O-])N1CCCc2ccccc21	–	–	-6.6	–	–	–	–	–	49%	–	–
Cc1nn(C)c(Cl)c1CN1CCCC(CCC(=O)NCc2ccccc2F)C1 (configuration not stated)	–	–	–	–	–	·	·	·	·	·	·
CCCCOc1ccc(CSC(=N)N)cc1Cl	–	–	-6.73	–	–	·	·	·	·	–	–	TRPC4 spec 2=70.5%;TRPC4 spec=–;HEK293 MPD ctr 2-1=265.5%;HEK293 MPD ctr-1=2.0%
COc1cc(/C=C(\C#N)C(=O)NCCc2ccccc2)cc(OC)c1O	·	–	–	–	14	394%	–	72%	–	–	68%
Cc1ccc(OCCNC(=O)Cc2ccc(S(=O)(=O)N3CCOCC3)s2)cc1	–	–	–	–	–	·	·	·	·	·	·
O=C(Cc1ccc([N+](=O)[O-])cc1)c1c(O)cc(O)cc1O	–	–	-5.5	–	–	-62%	–	-19%	52%	52%	–
COc1ccc(C(=O)NC(=S)N2CCOCC2)cc1[N+](=O)[O-]	–	–	–	–	–	·	·	·	·	·	·
CN(C)CCN(C(=O)c1ccco1)c1nc2cc3c(cc2s1)OCCO3	–	–	-5.3	–	–	-136%	–	-40%	88%	60%	–
COc1cccc(C2=NCCc3cc4c(cc32)OCO4)c1OC	–	–	–	–	–	·	·	·	·	·	·
CCCn1c2c(c(=N)c3c1CCC3)CCC2	–	–	-8.06	–	–	·	·	·	·	–	–	TRPC4 spec 2=77.5%;TRPC4 spec=-28.2%;HEK293 MPD ctr 2-1=11.5%;HEK293 MPD ctr-1=-578.5%
SMILES	TRPC4 inh	TRPC4 PAM	TRPC6 inhibitor	TRPC4 agonist	TRPC6 activator	HEK293 MPD ctr-2	HEK293 MPD ctr 2-2	TRPC4/MOR mod	TRPC4 ctr inh 2	TRPC6 inh conf	TRPC6 act conf	others
CCn1c(=Nc2ccc(N3CCOCC3)cc2)ccc2ccccc21	–	–	–	–	–	·	·	·	·	·	·
CC(C)(CSc1ccccn1)NS(=O)(=O)c1ccccc1	–	–	–	–	–	·	·	·	·	·	·
O=C(C[n+]1cc[nH]c1)c1ccc(Cl)cc1	–	–	–	–	–	·	·	·	·	·	·
CCCCOc1ccc(CSC(CC(=O)O)C(=O)O)cc1 (configuration not stated)	–	–	–	–	–	·	·	·	·	·	·
CCOC(=O)/C(=N\Nc1ccccc1[N+](=O)[O-])c1csc(N)n1	–	–	-5.2	–	–	–	–	-18%	–	–	–
Cc1cc(C)nc(Nc2nc(C)c3cc4c(cc3n2)OCO4)n1	–	–	-6.8	–	–	·	·	·	·	–	–	TRPC4 spec 2=–;TRPC4 spec=9.0%;HEK293 MPD ctr 2-1=-138%;HEK293 MPD ctr-1=8.5%
Cc1cc(N2CCCCC2)nc2ccc(NC(=O)c3ccc(Br)o3)cc12	–	–	-8.8	–	–	·	·	·	·	51%	–	TRPC4 spec 2=72%;TRPC4 spec=-31%;HEK293 MPD ctr 2-1=–;HEK293 MPD ctr-1=-332%
Cc1cc(C)cc(C(=O)Nc2cc3c4c(c2)CC(=O)N4CCC3)c1	–	–	–	–	–	·	·	·	·	·	·
